Results as given in ChEMBL document CHEMBL1129246, “Cardiovascular characterization of pyrrolo[2,1-d][1,5]benzothiazepine derivatives binding selectively to the peripheral-type benzodiazepine receptor (PBR): from dual PBR affinity and calcium antagonist activity to novel and selective calcium entry blockers” (J Med Chem, 1996).

Tests used:
Translocator protein [1] = target: T1, Translocator protein (Rattus norvegicus, UniProt P16257); test: Ability to inhibit [3H]-PK 11195 binding to peripheral-type benzodiazepine receptor(PBR) in rat cerebral cortex homogenate; Not active; type: tissue-based
[2] = target: T2, Voltage-dependent L-type calcium channel subunit alpha-1C (Rattus norvegicus, UniProt P22002); test: Ability to inhibit [3H]nitrendipine binding to the L-type calcium channel receptor(CCR) in rat heart homogenate.; type: tissue-based
How it was run: (§1)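 Rat hearts perfused through the aorta with ice-cold saline, then homogenised in 50 mM Na-HEPES pH 7.4, filtered through cheesecloth and washed five times. Incubated 90 min at 0 °C in the dark with 3×10^-10 M [3H]nitrendipine; compounds in 5% DMSO. IC50 by log-probit analysis of six displacer concentrations in triplicate.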

[3] = target: T3, Voltage-gated L-type calcium channel (Rattus norvegicus, UniProt P22002+Q02485+P27732); test: (§2) Inhibition of [3H]nitrendipine binding to L-type calcium channel receptor(CCR) in rat cerebral cortex homogenate; type: tissue-based
How it was run: (§3)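 Male Sprague–Dawley rat cortex homogenised in 50 mM Na-HEPES pH 7.4, washed five times, pellet stored at -70 °C. Incubated 90 min at 0 °C in the dark with 3×10^-10 M [3H]nitrendipine; compounds dissolved in 5% DMSO. Filtration, scintillation counting. IC50 by log-probit analysis of six displacer concentrations in triplicate. Ki by Prusoff's equation using Kd 0.25 nM.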

Cavia porcellus [4] = species: Cavia porcellus; test: Percent decrease of negative inotropic activity on isolated guinea pig left atrium at 5*10e-5 M; type: functional, Cardiac atrium
How it was run: (§4)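 Guinea pig atria (300–400 g, either sex) in oxygenated Tyrode at 35 °C, pH 7.4. Right atria beat spontaneously; left atria paced at 1 Hz. Isometric force recorded after 45–60 min stabilisation. Cumulative concentrations 0.1–50 μmol/L in DMSO (bath ≤0.3%). Potency from log concentration–response curves by probit analysis, n = 6–8.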

Cavia porcellus [5] = species: Cavia porcellus; test: [Ca2+] antagonistic activity on K+ depolarized guinea pig aortic strips (at 5(10e-5) M).; type: functional, Aorta
How it was run: (§5)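 Guinea pig aortic strips under 1 g resting force, equilibrated 1 h in PSS, then contracted with 80 mmol/L KCl. At plateau (~30 min), compounds in DMSO added cumulatively at 0.1–50 μmol/L and relaxation recorded.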

Cavia porcellus [6] = species: Cavia porcellus; test: Activity of chronotropic negative potency on guinea pig spontaneously beating right atrium; type: functional, Cardiac atrium; how it was run: as §4
[7] = target: T3, Voltage-gated L-type calcium channel; test: Ability to inhibit [3H]nitrendipine binding to the calcium channel receptor(CCR) in rat cerebral cortex homogenate.; type: tissue-based
[8] = target: T3, Voltage-gated L-type calcium channel; test: as §2; type: tissue-based; remark: listed apart in the source
How it was run: as §3, with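 “triplicate.” for “triplicate. Ki by Prusoff's equation using Kd 0.25 nM.”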

Translocator protein [9] = target: T1, Translocator protein; test: Ability to inhibit [3H]-PK 11195 binding to peripheral-type benzodiazepine receptor(PBR) in rat cerebral cortex homogenate.; type: tissue-based
Cavia porcellus [10] = species: Cavia porcellus; test: Activity of inotropic negative potency on stimulated guinea pig left atrium; type: functional; conditions: Cardiac atrium, read-out: ED50 (the source's name); how it was run: as §4
Cavia porcellus [11] = species: Cavia porcellus; test: Percent decrease of negative inotropic activity on isolated guinea pig left atrium at 1*10e-5 M; type: functional, Cardiac atrium; how it was run: as §4
Cavia porcellus [12] = species: Cavia porcellus; test: [Ca2+] antagonistic activity on K+ depolarized guinea pig aortic strips (at 5(10e-5) M); type: functional, Aorta; how it was run: as §5
[13] = target: T2, Voltage-dependent L-type calcium channel subunit alpha-1C; test: Ability to inhibit [3H]nitrendipine binding to the L-type calcium channel receptor(CCR) in rat heart homogenate; type: tissue-based
How it was run: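 Rat heart perfused via aorta with ice-cold saline, homogenized in 50 mM Na-HEPES pH 7.4, filtered through cheesecloth, washed five times at 48000g, and stored at -70 °C. Homogenate incubated 90 min at 0 °C in the dark with 3×10^-10 M [3H]nitrendipine; compounds in 5% DMSO. Bound counts taken after filtration. IC50 by log-probit from six concentrations in triplicate.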

Cavia porcellus [14] = species: Cavia porcellus; test: Percent decrease of negative chronotropic activity on isolated guinea pig spontaneously beating right atrium at 1*10e-4 M; type: functional, Cardiac atrium
Cavia porcellus [15] = species: Cavia porcellus; test: IC50 activity of [Ca2+] antagonistic potency on K+ depolarized guinea pig aortic strips; type: functional; conditions: Aorta; how it was run: as §5
Cavia porcellus [16] = species: Cavia porcellus; test: Percent decrease of negative chronotropic activity on isolated guinea pig spontaneously beating right atrium at 1*10e-5 M; type: functional, Cardiac atrium; how it was run: as §4
Cavia porcellus [17] = species: Cavia porcellus; test: Activity of chronotropic negative potency on guinea pig spontaneously beating right atrium.; type: functional, Cardiac atrium; how it was run: as §4
[18] = target: T2, Voltage-dependent L-type calcium channel subunit alpha-1C; test: Ability to inhibit [3H]nitrendipine binding to the L-type calcium channel receptor(CCR) in rat heart homogenate; Not active; type: tissue-based; how it was run: as §1
Cavia porcellus [19] = species: Cavia porcellus; test: [Ca2+] antagonistic activity on K+ depolarized guinea pig aortic strips at 5*10e-5 M; type: functional, Aorta; how it was run: as §5
[20] = target: T3, Voltage-gated L-type calcium channel; test: Ability to inhibit [3H]nitrendipine binding to the calcium channel receptor(CCR) in rat cerebral cortex homogenate; Not active; type: tissue-based; how it was run: as §3
Cavia porcellus [21] = species: Cavia porcellus; test: Activity of inotropic negative potency on stimulated guinea pig left atrium.; type: functional; conditions: Cardiac atrium, read-out: ED50 (the source's name)
How it was run: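 Isolated left atria from guinea pigs (300–400 g, either sex), Tyrode PSS gassed with 95% O2–5% CO2, 35 °C, pH 7.4, driven at 1 Hz by rectangular pulses; isometric force recorded after 45–60 min stabilization.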

Cavia porcellus [22] = species: Cavia porcellus; test: Percent decrease of negative chronotropic activity on isolated guinea pig spontaneously beating right atrium at 1*10e-6 M; type: functional, Cardiac atrium; how it was run: as §4
Cavia porcellus [23] = species: Cavia porcellus; test: [Ca2+] antagonistic activity on K+ depolarized guinea pig aortic strips at 10e-4 M; type: functional; conditions: Aorta

In the case of COc1ccc(C2=C(OC(=O)c3cc(OC)c(OC)c(OC)c3)c3cccn3-c3cc(C(F)(F)F)ccc3S2)cc1, the IC50 (Translocator protein [1]) is reported as “Not Active”.
For CC(=O)O[C@@H]1c2ccc(CN(C)C)n2-c2cccc(Cl)c2S[C@@H]1c1ccccc1, the IC50 [2] was 12 nM, the Ki [3] was 13 nM and the Decrease (Cavia porcellus [4]) was 41%. It also gave an Inhibition (Cavia porcellus [5]) of 32% and an ED30 (Cavia porcellus [6]) of 850 nM.
For CC(=O)O[C@@H]1c2ccc(CN(C)C)n2-c2ccccc2S[C@@H]1c1ccccc1, the IC50 [7] was 5200 nM.
In the case of COc1ccc(C2Sc3ccccc3-n3c(CN(C)C)ccc32)cc1 (stereo unspecified), the Ki [8] is reported as 0.19 nM, the IC50 (Translocator protein [9]; read-out: IC50) is reported as > 2000 nM and the EC50 (Cavia porcellus [10]) is reported as 810 nM. It also gave a Decrease (Cavia porcellus [11]) of 75%, an Inhibition (Cavia porcellus [12]) of 10% and an IC50 [13] of 17 nM. It also gave a Decrease (Cavia porcellus [14]) of 30%.
In the case of CCCC(=O)OC1=C(c2ccccc2)Sc2ccccc2-n2cccc21, the IC50 [7] is reported as 4.88 nM.
For COc1ccc(C2=C(OC(=O)c3cc(OC)c(OC)c(OC)c3)c3cccn3-c3ccccc3S2)cc1, the IC50 (Translocator protein [1]) was “Not Active”.
With COc1ccc(C2=C(OC(=O)c3cc(OC)c(OC)c(OC)c3)c3cccn3-c3cc(Cl)ccc3S2)cc1 the IC50 (Translocator protein [9]) was “Not Active”.
With COc1ccc([C@H]2Sc3ccccc3-n3c(CN(C)C)ccc3[C@H]2OC(C)=O)cc1 the IC50 (Cavia porcellus [15]) was 4450 nM, the Decrease (Cavia porcellus [16]) was 90% and the EC50 (Cavia porcellus [10]) was 710 nM. The Decrease (Cavia porcellus [4]) was 87%, the Inhibition (Cavia porcellus [12]) was 56% and the ED30 (Cavia porcellus [6]) was 1500 nM. The IC50 [7] was 136 nM.
For COc1ccc(C2=C(OC(C)=O)c3cccn3-c3cc(Cl)ccc3S2)cc1, the IC50 [7] was 132 nM.
Compound COc1ccc([C@H]2Sc3ccc(Cl)cc3-n3c(CN(C)C)ccc3[C@H]2OC(C)=O)cc1 has a Ki [3] of 1.5 nM, a Decrease (Cavia porcellus [16]) of 61% and an EC50 (Cavia porcellus [10]) of 660 nM. For the same compound, the ED30 (Cavia porcellus [17]) was 880 nM, the Decrease (Cavia porcellus [4]) was 83% and the Inhibition (Cavia porcellus [5]) was 40%. It also gave an IC50 [7] of 3.3 nM.
CC(=O)OC1=C(c2ccccc2)Sc2ccc(Cl)cc2-n2cccc21 gave an IC50 (Translocator protein [9]; read-out: IC50) of 560 nM and an IC50 [7] of 150 nM.
CC(=O)OC1=C(c2ccccc2)Sc2ccccc2-n2cccc21 was tested, and the IC50 [2] was 220 nM and the IC50 [7] was 6 nM.
For COc1ccc(C2=C(OC(=O)N(C)C)c3cccn3-c3ccccc3S2)cc1, the IC50 [18] was “Not Active” and the IC50 [7] was 420 nM.
COc1ccc(C2=C(OC(C)=O)c3cccn3-c3ccccc3S2)cc1 gave an IC50 [2] of 340 nM, a Decrease (Cavia porcellus [16]) of 26% and an Inhibition (Cavia porcellus [19]) of 27%. The EC50 (Cavia porcellus [10]) was 310 nM, the Decrease (Cavia porcellus [4]) was 86% and the IC50 [7] was 0.13 nM.
For COc1ccc(C2=C(OC(C)=O)c3cccn3-c3cc(C(F)(F)F)ccc3S2)cc1, the IC50 (Translocator protein [1]) was “Not Active” and the IC50 [7] was > 2000 nM.
CCCC(=O)OC1=C(c2ccc(OC)cc2)Sc2ccccc2-n2cccc21 was tested, and the IC50 [2] was 150 nM and the IC50 [7] was 16 nM.
CCCCC(=O)OC1=C(c2ccccc2)Sc2ccccc2-n2cccc21 gave an IC50 [2] of 610 nM.
For CC(=O)OC1=C(c2ccccc2)Sc2ccc(Cl)cc2-n2c(CN(C)C)ccc21, the IC50 (Translocator protein [9]; read-out: IC50) was > 2000 nM and the IC50 [7] was 960 nM.
In the case of COc1ccc(C2=C(OC(C)=O)c3ccc(CN(C)C)n3-c3cc(Cl)ccc3S2)cc1, the IC50 (Translocator protein [9]; read-out: IC50) is reported as > 2000 nM.
CC(=O)O[C@@H]1c2ccc(CN(C)C)n2-c2cc(C(F)(F)F)ccc2S[C@@H]1c1ccccc1 showed an IC50 [7] of 300 nM.
For CC(=O)OC1=C(c2ccccc2)Sc2ccccc2-n2c(CN(C)C)ccc21, the IC50 (Translocator protein [9]; read-out: IC50) was > 2000 nM.
In the case of CC(=O)O[C@@H]1c2ccc(CN(C)C)n2-c2cc(Cl)ccc2S[C@@H]1c1ccccc1, the IC50 [18] is reported as “Not Active” and the IC50 [20] is reported as 1230 nM.
Work on COc1ccc([C@@H]2Sc3ccccc3N(CCN(C)C)C(=O)[C@@H]2OC(C)=O)cc1 [DILTIAZEM] yielded an EC50 (Cavia porcellus [21]) of 790 nM, a Decrease (Cavia porcellus [22]) of 94% and an inhibition at 100 µM (Cavia porcellus [23]) of 88%. For the same compound, the ED30 (Cavia porcellus [17]) was 70 nM and the Decrease (Cavia porcellus [11]) was 78%.
